{"data": "Results pooled from the literature", "medium": "PAMPA"}
{"SMILES": "O=C(OCc1ccccc1)c1ccc(O)cc1", "conditions": "5 µM, pH 7.4", "Papp": "3.79 ×10⁻⁶ cm/s"}
{"SMILES": "C=C(CC(=O)OCOC(=O)C(C)(C)C)C(=O)O", "conditions": "10 µM, 4 h, pH 7.4", "Papp": "< 1 ×10⁻⁶ cm/s"}
{"SMILES": "Cc1c(S(=O)(=O)N2CCC(C)CC2)cc(C(=O)NCc2cccnc2N2CCCC2)n1C", "Papp": "32.8 ×10⁻⁶ cm/s"}
{"SMILES": "C=C(CC(=O)OC)C(=O)OCOC(=O)C(C)(C)C", "conditions": "10 µM, 4 h, pH 7.4", "Papp": "> 10 ×10⁻⁶ cm/s"}
{"SMILES": "CCOC(=O)c1ccc(O)cc1", "conditions": "5 µM, pH 7.4", "Papp": "4.72 ×10⁻⁶ cm/s"}
{"SMILES": "C=C(CC(=O)OCOC(=O)C(C)(C)C)C(=O)OC", "conditions": "10 µM, 4 h, pH 7.4", "Papp": "> 10 ×10⁻⁶ cm/s"}
{"SMILES": "Cc1c(S(=O)(=O)N2CCn3nccc3C2)cc(C(=O)NCc2cccnc2N2CCCC2)n1C", "Papp": "27.9 ×10⁻⁶ cm/s"}
{"SMILES": "C=C(CC(=O)OC)C(=O)OCc1oc(=O)oc1C", "conditions": "10 µM, 4 h", "Papp": "~15 ×10⁻⁶ cm/s"}
{"SMILES": "Cc1c(S(=O)(=O)N2CCc3c(cnn3C)C2)cc(C(=O)NCc2cccnc2N2CCCC2)n1C", "Papp": "25 ×10⁻⁶ cm/s"}
{"SMILES": "CCCCCOC(=O)c1ccc(O)cc1", "conditions": "5 µM, pH 7.4", "Papp": "4.28 ×10⁻⁶ cm/s"}
{"SMILES": "Cc1c(S(=O)(=O)N2CCn3nccc3C2)cc(C(=O)NCc2c(F)ccc3cnn(C)c23)n1C", "Papp": "25 ×10⁻⁶ cm/s"}
{"SMILES": "O=C(O)c1cc(/N=N/c2ccc(S(=O)(=O)Nc3ccccn3)cc2)ccc1O", "conditions": "4 h", "Papp": "0.077 ×10⁻⁶ cm/s"}
{"SMILES": "Cc1c(S(=O)(=O)N2CCn3cccc3C2)cc(C(=O)NCc2cccnc2N2CCCC2)n1C", "Papp": "27.6 ×10⁻⁶ cm/s"}
{"SMILES": "CCCCOC(=O)c1ccc(O)cc1", "conditions": "5 µM, pH 7.4", "Papp": "5.68 ×10⁻⁶ cm/s"}
{"SMILES": "Cc1[nH]c(C)c(S(=O)(=O)Nc2ccc(C(F)(F)F)c(Cl)c2Cl)c1C(=O)N1CCC(F)(F)C1", "Papp": "0.18 ×10⁻⁶ cm/s"}
